Among the data in ChEMBL document CHEMBL4619805, “Structural Analysis of VDR Complex with ZK168281 Antagonist” (J Med Chem, 2020) are Activity and inhibition values, retold here.

The target in assay [1] is T1, Vitamin D3 receptor A (Danio rerio) (UniProt Q9PTN2).
T1 sequence (whole entry): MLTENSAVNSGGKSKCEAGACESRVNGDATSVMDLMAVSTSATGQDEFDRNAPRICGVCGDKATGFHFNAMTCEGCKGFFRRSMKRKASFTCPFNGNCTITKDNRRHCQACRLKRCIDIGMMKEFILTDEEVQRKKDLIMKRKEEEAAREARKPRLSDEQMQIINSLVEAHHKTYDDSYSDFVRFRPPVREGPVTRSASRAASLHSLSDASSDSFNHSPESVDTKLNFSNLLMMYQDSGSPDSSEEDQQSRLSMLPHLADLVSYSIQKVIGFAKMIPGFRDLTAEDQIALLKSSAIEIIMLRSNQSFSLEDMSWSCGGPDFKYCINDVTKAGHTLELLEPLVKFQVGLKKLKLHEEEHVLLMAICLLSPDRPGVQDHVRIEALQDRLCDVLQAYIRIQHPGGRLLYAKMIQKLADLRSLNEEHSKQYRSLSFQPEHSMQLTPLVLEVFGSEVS
The experiment in a line: Binding affinity to H10 to H11 region (416 to 437 residues) of zebrafish VDR LBD assessed as stabilization of structural elements by measuring increase in protection at 10 fold excess compound concentration in presence of SRC1 NR2 coactivator peptide measured at 1 mins by HDX-MS analysis. In short, it runs like this:
(§1)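 Deuterium exchange at pH 8.0 for 60, 180, 600 or 1800 s. Quench, pepsin digestion, UPLC-MS. Per-residue deuteration corrected to a fully deuterated control; triplicates.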

Assay [2] concerns the target T1, Vitamin D3 receptor A (Danio rerio). The assay is described as follows: Binding affinity to H2 region of zebrafish VDR LBD assessed as stabilization of structural elements forming LBP at 10 fold excess compound concentration by HDX-MS analysis. In short, it runs like this: (§2)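 zVDR LBD (residues 156–453, 10 µM) preincubated 30 min at room temperature with tenfold ligand excess (ethanol control). D2O exchange in 50 mM Tris pH 8.0, 50 mM NaCl, 2% glycerol, 1 mM TCEP for 60–1800 s. Quench with urea/TFA, online pepsin digest, UPLC-MS. Back-exchange corrected against fully deuterated sample; triplicates.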

For assay [3] the target is unchanged. The experiment in a line: Binding affinity to H1 region of zebrafish VDR LBD assessed as stabilization of structural elements forming LBP at 10 fold excess compound concentration by HDX-MS analysis. In short, it runs like this: as §2
The target is the same in assay [4]. The assay is described as follows: Binding affinity to H5 region (290 to 297 residues) of zebrafish VDR LBD assessed as destabilization of structural elements by measuring deprotection at 10 fold excess compound concentration in presence of SRC1 NR2 coactivator peptide measured at 1 mins by HDX-MS analysis relative to 1,25D3.
For assay [5] the target is unchanged. The experiment in a line: Antagonist activity at full-length zebrafish VDR expressed in rat IEC18 cells co-expressing CYP24A1 promoter region assessed as reduction in 1,25D3-induced receptor activation at 1 to 1000 nM incubated for 24 hrs by luciferase reporter gene assay.
For assay [6], the target named is T2, Vitamin D3 receptor (Homo sapiens) (UniProt P11473).
T2 sequence (whole entry): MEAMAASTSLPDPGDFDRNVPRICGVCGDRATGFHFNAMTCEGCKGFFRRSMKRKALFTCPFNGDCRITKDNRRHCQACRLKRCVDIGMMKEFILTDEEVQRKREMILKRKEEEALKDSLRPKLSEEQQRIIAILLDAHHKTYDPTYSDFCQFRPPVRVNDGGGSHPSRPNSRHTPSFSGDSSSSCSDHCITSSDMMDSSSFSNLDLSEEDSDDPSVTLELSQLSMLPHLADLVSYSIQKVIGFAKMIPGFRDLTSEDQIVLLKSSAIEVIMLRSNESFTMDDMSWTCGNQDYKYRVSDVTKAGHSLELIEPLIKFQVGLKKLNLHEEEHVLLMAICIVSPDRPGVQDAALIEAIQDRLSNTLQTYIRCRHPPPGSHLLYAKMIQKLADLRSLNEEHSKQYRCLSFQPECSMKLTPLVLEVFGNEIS
The assay is described as follows: Antagonist activity at human VDR expressed in HEK293 EBNA cells co-expressing CYP24A1 promoter region assessed as reduction in 1,25D3-induced receptor activation at 0.1 to 1000 nM incubated for 18 hrs by luciferase reporter gene assay relative to control. The class given is cell-based. More on the design: scale not given: the % may be the effect or the level left. In short, it runs like this: (§3)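 HEK293 EBNA cells, in 5% charcoal-treated FCS for 48 h, co-transfected by jetPEI with full-length hVDR, firefly luciferase under the human CYP24A1 proximal promoter (-414 to -64), and Renilla. 6 h later, 10 nM 1,25D3 ± compound (0.1–1000 nM) added for 18 h. Lysate luciferase normalized to Renilla; triplicate, mean ± SD.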
(In a reporter assay the amount or activity of a reporter protein is the signal.)

Assay [7] has as its target T1, Vitamin D3 receptor A (Danio rerio). The experiment in a line: Binding affinity to H12 region of zebrafish VDR LBD assessed as stabilization of structural elements at 10 fold excess compound concentration in presence of SRC1 NR2 coactivator peptide by HDX-MS analysis. In short, it runs like this: as §1
For assay [8] the target is unchanged. The experiment in a line: Binding affinity to H6 to H7 region (322 to 344 residues) of zebrafish VDR LBD assessed as stabilization of structural elements by measuring increase in protection at 10 fold excess compound concentration in presence of SRC1 NR2 coactivator peptide measured at 1 mins by HDX-MS analysis. In short, it runs like this:
as §1

For assay [9] the target is unchanged. The experiment in a line: Binding affinity to H3 region (253 to 267 residues) of zebrafish VDR LBD assessed as stabilization of structural elements by measuring increase in protection at 10 fold excess compound concentration in presence of SRC1 NR2 coactivator peptide measured at 1 mins by HDX-MS analysis. In short, it runs like this: as §1
Assay [10] deals with T2, Vitamin D3 receptor (Homo sapiens). The assay is described as follows: Antagonist activity at human VDR expressed in HEK293 EBNA cells co-expressing CYP24A1 promoter region assessed as reduction in 1,25D3-induced receptor activation at 0.1 to 1000 nM incubated for 18 hrs by luciferase reporter gene assay. The class given is cell-based. In short, it runs like this: as §3

The target of assay [11] is T1, Vitamin D3 receptor A (Danio rerio). The experiment in a line: Binding affinity to H3 and H7 region of zebrafish VDR LBD assessed as stabilization of structural elements by measuring increase in protection at 10 fold excess compound concentration in presence of SRC1 NR2 coactivator peptide measured at 1 mins by HDX-MS analysis. In short, it runs like this:
as §1

Assay [12] has the same target. The assay is described as follows: Binding affinity to H12 region of zebrafish VDR LBD assessed as stabilization of structural elements forming LBP at 10 fold excess compound concentration by HDX-MS analysis. In short, it runs like this: as §2
For assay [13] the target is unchanged. The experiment in a line: Binding affinity to H10 region (416 to 426 residues) of zebrafish VDR LBD assessed as stabilization of structural elements at 10 fold excess compound concentration in presence of SRC1 NR2 coactivator peptide measured at 3 and 10 mins by HDX-MS analysis. In short, it runs like this:
(§4)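 Deuterium exchange ran for 60, 180, 600 or 1800 s in D₂O buffer (50 mM Tris pH 8.0, 50 mM NaCl, 2% glycerol, 1 mM TCEP). Quench with urea/TFA, then online pepsin digestion and UPLC-MS. Uptake corrected for back exchange against a fully deuterated control. Triplicates.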

Assay [14] shares this target. The experiment in a line: Binding affinity to H12 region (440 to 445 residues) of zebrafish VDR LBD assessed as stabilization of structural elements by measuring increase in protection at 10 fold excess compound concentration in presence of SRC1 NR2 coactivator peptide measured at 1 mins by HDX-MS analysis. In short, it runs like this: as §4
Assay [15] shares this target. The assay is described as follows: Binding affinity to zebrafish VDR LBD assessed as stabilization of structural elements forming LBP at 10 fold excess compound concentration by HDX-MS analysis. In short, it runs like this:
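zVDR LBD (10 µM) incubated 30 min at room temperature with ten-fold ligand excess, ethanol as control. D₂O exchange for 60, 180, 600 or 1800 s in 50 mM Tris pH 8.0, 50 mM NaCl, 2% glycerol, 1 mM TCEP. Quench with 3 M urea/0.1% TFA, then pepsin column digestion and UPLC-MS. Back-exchange corrected using a fully deuterated sample. Triplicate reactions.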

The source made the active and inactive calls. The calls are words filed in the database; no cut-off is given here.

For the compound `C=C1/C(=C\C=C2/CCC[C@]3(C)[C@@H]([C@H](C)/C=C/[C@@H](O)C4(/C=C/C(=O)OCC)CC4)CC[C@@H]23)C[C@@H](O)C[C@@H]1O`, the result in assay [1], in assay [2], in assay [3], in [8] and in [9] was Active. For the same compound, the Activity in assay [4] is more than 30%; in assay [6] it was less than 60%; in assay [11], less than 80%. The inhibition entry in [5] was “Active”. For the same compound, the result in assay [7] and in assay [12] was inactive. Also, the inhibition result in [10] was “Dose-dependent effect”.
Take `C=C1/C(=C\C=C2/CCC[C@]3(C)[C@@H]([C@H](C)CCCC(C)(C)O)CC[C@@H]23)C[C@@H](O)C[C@@H]1O`: the outcome in assay [13] and in assay [15] was Active. For the same compound, the Activity in assay [14] lay in the range of 30 to 40%. Moreover, the outcome in assay [12] was inactive.
